CXCR6 block: CXCR6 receptor inhibitors, primary screen, cell-based, beta-arrestin, luminescence, CHO-K1 PathHunter, 1536-well. C-X-C chemokine receptor type 6 (Homo sapiens), O00574. inhibition, % at 20 µM. actives 0.36% (n = 360,000). AID 602244, 2012; in the data active means inhibition above about 34%, passing the limit was not always enough;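 further: antagonist mode with CXCL16 agonist at 10 nM final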
APJ antagonist: antagonists of human apelin receptor APJ, primary screen, CHO-K1 cells, beta-arrestin complementation, luminescence; P35414; inhibition, % at 20 µM; AID 2521, 2010; actives 0.32% (n = 330,000);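 active means inhibition above about 40% at 20 µM, limit read from the data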;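 further: cells challenged with 10 nM apelin-13 agonist together with compound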
Target sequence (P35414 whole entry, looked up): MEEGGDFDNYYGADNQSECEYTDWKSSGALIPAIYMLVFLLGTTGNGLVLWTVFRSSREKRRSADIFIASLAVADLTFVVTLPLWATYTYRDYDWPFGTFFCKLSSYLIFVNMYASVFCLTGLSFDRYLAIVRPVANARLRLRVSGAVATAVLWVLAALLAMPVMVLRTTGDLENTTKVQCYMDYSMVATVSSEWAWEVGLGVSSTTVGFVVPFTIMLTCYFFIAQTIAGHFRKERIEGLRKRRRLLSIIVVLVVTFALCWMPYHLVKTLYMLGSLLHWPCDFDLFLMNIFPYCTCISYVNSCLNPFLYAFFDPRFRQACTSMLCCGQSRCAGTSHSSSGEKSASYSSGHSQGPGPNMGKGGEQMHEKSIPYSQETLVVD
m5-HT2A agonist: mouse Htr2a agonists via beta-arrestin recruitment, primary screen, cell-based, luminescence; AID 624169, 2012; 5-hydroxytryptamine receptor 2A (Mus musculus), P35363; actives 0.66% (n = 360,000); CHO-K1 mHTR2A beta-arrestin complementation; percent of 30 µM serotonin response; activation, % at 7.6 µM;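 active means activation above a run cutoff, the mean activation of all tested compounds plus 3 SD, cut at about 14% in these data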
EBI2 antag: EBI2 receptor antagonists, beta-arrestin recruitment, primary screen, cell-based, luminescence, 7a,25-OHC stimulation, uHTS. G-protein coupled receptor 183 (Homo sapiens), P32249. 7a,25-OHC stimulated. inhibition, % at 5 µM. actives 0.81% (n = 360,000); in the data active means inhibition above about 38%;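 further: enzyme fragment complementation signal reports receptor beta-arrestin coupling in cells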
CCR6 antagonist: CCR6 receptor antagonists, primary screen, cell-based, CHO-K1, luminescence, beta-arrestin, uHTS; C-C chemokine receptor type 6 (Homo sapiens), P51684; CHO-K1 CCR6 PathHunter beta-arrestin, CCL20-stimulated; inhibition, % at 20 µM; actives 0.49% (n = 340,000); AID 493098, 2011;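 active means compounds whose inhibition of the agonist-driven luminescence signal at 20 µM reaches about 50%, limit read from the data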;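 further: cells stimulated with CCL20 at 14 nM final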
APJ ag: agonists of human apelin receptor APJ, primary screen, CHO-K1 cells, PathHunter beta-arrestin, luminescence | 0% DMSO wells, 100% apelin | activation, % at 20 µM | actives 0.11% (n = 330,000);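 active means activation more than six SD over the plate average, tested at 20 µM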
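Material: CHO-K1 APJ beta-arrestin complementation cell line; Input: cell density 1000 per well; Incubation: compound stimulation 90 min at 25 °C, detection 60 min; Signal: luminescence from split beta-galactosidase complementation, Galacton Star/Emerald II substrate; Controls: DMSO-only wells as negative, 10 nM Apelin-13 as positive control.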
OPRM1 ag: OPRM1 agonists via beta-arrestin recruitment, confirmation, counter-screen for mouse HTR2A agonist project, cell-based, luminescence, single concentration; shares compounds with m5-HT2A agonist; U2OS OPRM1 beta-arrestin PathHunter; DMSO 0%, DAMGO 9.3 µM 100%; activation, % at 9.3 µM; actives 5.3% (n = 2,300);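 active means mean activation above the mean of DMSO-only wells plus 3 SD, cut at about 0.5% in these data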
HTR2A ag conf: mouse HTR2A agonists, beta-arrestin recruitment, confirmation, cell-based, luminescence, CHO-K1 PathHunter, triplicate. activation, % at 7.6 µM. actives 19% (n = 2,300). shares compounds with m5-HT2A agonist. DMSO 0%, 30 µM serotonin 100%;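 active means mean activation across triplicates above the hit threshold derived in the original primary screen, cut at about 15% in these data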
Numbers stand for hits; 0 = inactive; - = not tested or not shown. This is a sample that favours compounds with a hit; in the whole collection about 2.1% have one here.

SMILES	CXCR6 block	APJ antagonist	m5-HT2A agonist	EBI2 antag	CCR6 antagonist	APJ ag	OPRM1 ag	HTR2A ag conf
O=C1C=C(c2ccc(Oc3ccccc3)cc2)C[C@@H](c2ccc(Cl)cc2)C1	0	0	0	0	0	0	-	-
CC1=C(C(=O)N(C)C)CC(CC(=O)NC2CCCCC2)C(=O)N1CCCN1CCCC1=O (centres undefined)	0	-	16	0	-	-	0	0
CC[C@H](C)[C@H]1CNC(=S)N1CC1CCN(CCCCc2ccccc2)CC1	0	-	0	0	0	-	-	-
CCOc1ccc(NC(=O)CCC(=O)NNC(=O)c2ccccc2Cl)cc1	0	0	0	0	0	0	-	-
Cc1oc2ccccc2c1CC(=O)NCCCN(C)C	0	0	0	0	0	0	-	-
N#C/C(=C/C1=C(N2CCOCC2)C(=C/c2ccccc2)/CC1)C(=O)Nc1ccccc1F	0	-	0	0	0	-	-	-
CCN(CC)C(=O)c1ccc(-c2nnc(Nc3ccc(C(=O)NC)cc3)c3ccccc23)cc1	0	0	14	0	0	0	0	0
S=C(NC1CCCCC1)N1CCN(Cc2ccccc2Cl)CC1	0	0	17	0	0	0	0	0
COc1ccc(S(=O)(=O)N2CCC(N3CCN(Cc4ccccc4)CC3)CC2)cc1	0	0	22	0	0	0	0	42
O=C(NCCS(=O)(=O)NCc1cccs1)c1ccccc1	0	-	0	0	-	-	-	-
N#Cc1ccc(OCC(=O)Nc2cc(S(=O)(=O)N3CCOCC3)ccc2N2CCCC2)cc1	-	-	-	-	0	-	-	-
CCOC(=O)CN1CCS(=O)(=O)CC1	0	0	16.2	0	0	0	0	0
O=C/C(=C\Nc1ccc(Cl)cn1)c1nc2cc(Cl)ccc2o1	0	0	0	0	0	0	-	-
CCOC(=O)C(C(=O)Nc1cccc(C)n1)C1CCCCC1 (centres undefined)	0	0	14	0	0	0	0	0
CCOc1cccc(CN2CCCC(N3CCN(c4cccc(Cl)c4)CC3)C2)c1O (centres undefined)	0	0	0	0	0	0	-	-
CSc1ccccc1OCc1cc(C(=O)N2CCCC2c2nonc2C)no1 (centres undefined)	0	0	0	0	0	0	-	-
CCCCN(CC)CCCNC(=O)CC1Oc2ccccc2NC1=O (centres undefined)	0	0	26.7	0	0	0	0	89.7
Cc1ccccc1OCC(=O)Nc1cccc(S(=O)(=O)NC2=NCCC2)c1	0	0	15.7	0	0	0	0	0
CCN(CC)C(=O)c1c(-c2ccccc2)oc2ccc(OC)cc12	0	0	14.8	0	0	0	0	0
CCOc1ccc(/C=N/N2C(C)CCCC2C)cc1 (centres undefined)	0	0	17.5	0	0	0	0	0
COc1ccc(C(=O)N(C)C2CCCN(Cc3ccccc3F)C2)cc1OC (centres undefined)	0	0	17	0	0	0	0	0
COc1ccccc1C(=O)NC(=O)COC(=O)c1ccc([N+](=O)[O-])cc1	0	0	18	0	0	0	0	0
CCOC1=C2[C@H](c3cccs3)N(S(=O)(=O)c3ccc(C)cc3)C[C@H]2n2c(=O)n(-c3ccccc3)c(=O)n2C1	0	-	0	0	-	-	-	-
CCc1nc2ccc(C(=O)N3CCN(S(=O)(=O)CC)CC3)cn2c1N(C)Cc1cccs1	0	-	17.5	0	-	-	0	0
Cc1nn(CC(=O)NNC(=O)c2cccc(Br)c2)c(C)c1[N+](=O)[O-]	0	0	0	0	0	0	-	-
SMILES	CXCR6 block	APJ antagonist	m5-HT2A agonist	EBI2 antag	CCR6 antagonist	APJ ag	OPRM1 ag	HTR2A ag conf
Nc1cn(C2OC(CO)C(O)C2O)c(=O)[nH]c1=O (centres undefined)	0	0	0	0	0	0	-	-
CN(C(=O)c1cccc(NC(=O)c2ccccc2)c1)C1CCCCC1	0	0	0	0	0	0	-	-
Cc1cc(C)c(OCC(=O)NCC2COc3ccccc3O2)c(C)c1 (centres undefined)	0	0	24	0	0	0	0	17
CCCN(CCC)CCNC(=O)c1cc2c(-c3ccc(Cl)cc3)nn(C)c2s1	0	0	30	0	0	0	0	51
CCc1ccc(C2NC(=S)NC3=C2C(=O)N(c2ccccc2OC)C(c2ccc(CC)cc2)N3)cc1 (centres undefined)	0	0	37.4	0	0	0	0	0
N#Cc1ccc(Nc2nc(-c3ccccc3)c(C(=O)c3ccccc3)s2)cc1	0	-	0	0	-	-	-	-
Cc1ccccc1Nc1nnc(SCC2CCCCO2)s1 (centres undefined)	0	0	0	0	0	0	-	-
Cc1ccccc1/C=N/Nc1ccnc2cc(Cl)ccc12	0	-	0	0	0	-	-	-
COc1cc(CN2CCN(Cc3c[nH]c4ccccc34)CC2CCO)cc(OC)c1 (centres undefined)	0	0	19.4	0	0	0	0	0
CC(C)(C)c1ccc(C(=O)Nc2ccc3c(c2)C(=O)NC3=O)cc1	0	0	16.5	0	0	0	0	0
O=C(Nc1ccccc1)Nc1nnc(SCc2ccc(Cl)cc2)s1	0	0	17.4	0	0	0	0	0
Cc1ccc(S(=O)(=O)N2CCC(C(=O)N3CCC3)CC2)cc1	0	0	17	0	0	0	0	0
Cc1c(-c2cccc(NC(=O)c3cccs3)c2)nc2ncccn12	0	0	15.4	0	0	0	0	0
O=C(Cc1cccs1)NNC(=S)NCc1ccco1	0	0	14.7	0	0	0	0	0
Cc1ccc(Nc2ncnc(N)n2)cc1	0	0	23	0	0	0	0	0
COCCCn1c2nc3ccccc3nc2c2c(=O)n(Cc3ccc(Cl)cc3)cnc21	0	0	0	0	0	0	-	-
CCOC(=O)CNS(=O)(=O)c1cc(-c2nnc(Nc3ccc4c(c3)OCO4)c3ccccc23)ccc1C	0	0	17	0	0	0	0	0
COc1ccc(C(=O)Oc2ccc(/C=N/NC(=O)c3ccccc3OC)cc2[N+](=O)[O-])cc1	0	0	0	0	0	0	-	-

Screening data as filed in PubChem BioAssay.
